From ChEMBL document CHEMBL1134845, “Syntheses and biological activities of a novel group of steroidal derived inhibitors for human Cdc25A protein phosphatase” (J Med Chem, 2001)

Assays:
786-0 = assay: Growth inhibitory activity was determined against 786-0 cancer cell line of renal cancer; format: functional; details: Homo sapiens
Method in brief: (§1)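 NCI 60 human tumour cell line screen run at the National Cancer Institute. Cell growth and viability read with the protein stain sulforhodamine B, which binds basic amino acids of cells left attached after washing. […] MG MID is the mean GI50 calculated over all panels.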

A549 = assay: Growth inhibitory activity was determined against A549/ATCC cancer cell line of non-small cell lung cancer; format: functional, Homo sapiens; details: Homo sapiens, A549; method in brief: as §1
[1] = biological target: T1, M-phase inducer phosphatase 1 (Homo sapiens) (UniProt P30304); assay: (§2) Inhibitory activity tested against cell division cycle 25A (assay using p-nitro phenyl phosphate (pNPP) as substrate)
T1 sequence (whole entry): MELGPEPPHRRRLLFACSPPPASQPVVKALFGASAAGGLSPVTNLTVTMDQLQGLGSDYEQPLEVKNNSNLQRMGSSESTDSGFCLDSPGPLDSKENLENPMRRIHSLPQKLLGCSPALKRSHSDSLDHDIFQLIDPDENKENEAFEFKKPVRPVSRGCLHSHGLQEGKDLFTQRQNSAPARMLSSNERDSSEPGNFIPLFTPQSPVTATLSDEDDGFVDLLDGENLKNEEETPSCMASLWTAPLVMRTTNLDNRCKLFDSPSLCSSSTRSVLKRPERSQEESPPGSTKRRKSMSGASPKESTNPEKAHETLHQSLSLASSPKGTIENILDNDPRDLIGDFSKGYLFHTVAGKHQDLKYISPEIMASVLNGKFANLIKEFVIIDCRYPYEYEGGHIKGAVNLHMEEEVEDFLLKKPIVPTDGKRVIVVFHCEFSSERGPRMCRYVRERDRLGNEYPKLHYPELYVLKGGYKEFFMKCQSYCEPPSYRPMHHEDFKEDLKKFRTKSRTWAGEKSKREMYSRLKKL

LOX IMVI = assay: Growth inhibitory activity was determined against LOX IMVI cancer cell line of melanoma; format: functional, Homo sapiens; details: Homo sapiens, LOX IMVI; method in brief: as §1
U-251 = assay: Growth inhibitory activity was determined against U-251 cancer cell line of CNS cancer; format: functional; details: Homo sapiens; method in brief: as §1
PC-3 = assay: Growth inhibitory activity was determined against PC-3 cancer cell line of Prostate cancer; format: functional; details: Homo sapiens; method in brief: as §1
SK-MEL-5 = assay: Growth inhibitory activity was determined against SK-MEL-5 cancer cell line of melanoma; format: functional, Homo sapiens; details: Homo sapiens, SK-MEL-5; method in brief: as §1
COLO 205 = assay: Growth inhibitory activity was determined against COLO 205 cancer cell line colon cancer; format: functional, Homo sapiens; details: Homo sapiens, COLO 205; method in brief: as §1
OVCAR-3 [2] = assay: Growth inhibitory activity was determined against OVCAR-3 cancer cell line of Ovarian cancer; format: functional; details: Homo sapiens; method in brief: as §1
[3] = biological target: T1, M-phase inducer phosphatase 1 (Homo sapiens); assay: (§3) Inhibitory activity tested against cell division cycle 25A (assay using fluorescein diphosphate (FDP) as substrate)
Method in brief: (§4)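 Recombinant human GST-Cdc25A fusion protein, each batch calibrated so that FDP was dephosphorylated linearly over 20 min. Fluorescein diphosphate was the substrate. Reactions ran 15 min at 25 °C in the dark and were stopped with sodium orthovanadate. Fluorescein monophosphate was read at 485 nm excitation and 530 nm emission. IC50 came from at least two independent runs, each in triplicate.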

NCI/ADR-RES = assay: Growth inhibitory activity was determined against NCI/ADR-RES cancer cell line of Breast cancer; format: functional, Homo sapiens; details: Homo sapiens, NCI/ADR-RES; method in brief: as §1
BT-549 (Homo sapiens) = assay: Growth inhibitory activity was determined against BT-549 cancer cell line of Breast cancer; details: Homo sapiens, BT-549
SN12C = assay: Growth inhibitory activity was determined against SN12C cancer cell line of renal cancer; format: functional; details: Homo sapiens; method in brief: as §1
SF-539 = assay: Growth inhibitory activity was determined against SF-539 cancer cell line of CNS cancer; format: functional; details: Homo sapiens; method in brief: as §1
HT-29 = assay: Growth inhibitory activity was determined against HT-29 cancer cell line colon cancer; format: functional, Homo sapiens; details: Homo sapiens, HT-29; method in brief: as §1
OVCAR-8 [4] = assay: Growth inhibitory activity was determined against OVCAR-8 cancer cell line of Ovarian cancer; format: functional; details: Homo sapiens; method in brief: as §1
T47D = assay: Growth inhibitory activity was determined against T-47D cancer cell line of Breast cancer; format: functional, Homo sapiens; details: Homo sapiens, T47D; method in brief: as §1
HCC 2998 = assay: Growth inhibitory activity was determined against HCC2998 cancer cell line colon cancer; format: functional, Homo sapiens; details: Homo sapiens, HCC 2998; method in brief: as §1
UO-31 = assay: Growth inhibitory activity was determined against UO-31 cancer cell line of renal cancer; format: functional; details: Homo sapiens; method in brief: as §1
NCI-H23 = assay: Growth inhibitory activity was determined against NCI-H23 cancer cell line of non-small cell lung cancer; format: functional, Homo sapiens; details: Homo sapiens, NCI-H23; method in brief: as §1
[5] = biological target: Receptor-type tyrosine-protein phosphatase C, CD45 (Homo sapiens) (UniProt P08575); assay: Inhibitory activity tested against human CD45 receptor-type tyrosine-protein phosphatase C
OVCAR-3 [6] = assay: Growth inhibitory activity was determined against OVCAR-3 cancer cell lines of Ovarian cancer; format: functional; details: Homo sapiens; method in brief: as §1
OVCAR-8 [7] = assay: Growth inhibitory activity was determined against OVCAR-8 cancer cell lines of Ovarian cancer; format: functional; details: Homo sapiens; method in brief: as §1
[8] = biological target: T2, M-phase inducer phosphatase 1 (Homo sapiens, UniProt P30304); assay: as §3
T2 sequence (P30304 whole entry): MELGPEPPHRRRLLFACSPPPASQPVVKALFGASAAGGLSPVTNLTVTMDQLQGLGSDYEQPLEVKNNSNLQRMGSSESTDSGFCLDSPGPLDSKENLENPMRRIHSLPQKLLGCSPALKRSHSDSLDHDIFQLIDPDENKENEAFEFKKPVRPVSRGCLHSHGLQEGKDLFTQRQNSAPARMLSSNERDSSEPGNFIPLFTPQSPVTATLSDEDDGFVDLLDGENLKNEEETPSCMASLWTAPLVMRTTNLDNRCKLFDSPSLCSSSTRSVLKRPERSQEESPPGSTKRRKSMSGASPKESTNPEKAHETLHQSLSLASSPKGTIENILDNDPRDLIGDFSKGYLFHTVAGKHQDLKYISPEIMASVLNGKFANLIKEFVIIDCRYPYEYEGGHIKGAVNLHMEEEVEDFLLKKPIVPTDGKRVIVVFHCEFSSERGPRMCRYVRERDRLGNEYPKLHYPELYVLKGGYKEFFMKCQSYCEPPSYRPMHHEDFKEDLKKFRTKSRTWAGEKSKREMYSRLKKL
Method in brief: as §4, with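 “orthovanadate.” for “orthovanadate. Fluorescein monophosphate was read at 485 nm excitation and 530 nm emission.”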

SF-268 = assay: Growth inhibitory activity was determined against SF-268 cancer cell line of CNS cancer; format: functional; details: Homo sapiens; method in brief: as §1
[9] = biological target: T2, M-phase inducer phosphatase 1; assay: as §2
NCI-H522 = assay: Growth inhibitory activity was determined against NCI-H522 cancer cell line of non-small cell lung cancer; format: functional; details: Homo sapiens; method in brief: as §1
[10] = biological target: Receptor-type tyrosine-protein phosphatase C, CD45 (Homo sapiens) (UniProt P08575); assay: Inhibitory activity tested against human CD45 (receptor-type tyrosine-protein phosphatase C)
[11] = substrate: C=C(CCCCC#N)[C@H]1CC[C@]2(C)[C@@H]([C@H](C)CCCC(C)C)CC[C@H]2[C@@H]1CC(=O)O; details: 2.5 uM
[12] = substrate: C=C(CCCCC#N)[C@H]1CC[C@]2(C)[C@@H]([C@H](C)CCCC(C)C)CC[C@H]2[C@@H]1CC(=O)O
[13] = substrate: C=C(CCCCC#N)[C@H]1CC[C@]2(C)[C@@H]([C@H](C)CCCC(C)C)CC[C@H]2[C@@H]1CC(=O)O; remark: listed apart in the source
[14] = substrate: C=C(CCCCC#N)[C@H]1CC[C@]2(C)[C@@H]([C@H](C)CCCC(C)C)CC[C@H]2[C@@H]1CC(=O)O; details: 5 uM
[15] = substrate: C=C(CCCCC#N)[C@H]1CC[C@]2(C)[C@@H]([C@H](C)CCCC(C)C)CC[C@H]2[C@@H]1CC(=O)O; details: 1.25 uM
[16] = substrate: C=C(CCCCC#N)[C@H]1CC[C@]2(C)[C@@H]([C@H](C)CCCC(C)C)CC[C@H]2[C@@H]1CC(=O)O; remark: listed apart in the source
[17] = substrate: C=C(CCCCC#N)[C@H]1CC[C@]2(C)[C@@H]([C@H](C)CCCC(C)C)CC[C@H]2[C@@H]1CC(=O)O; details: 0.625 uM
[18] = substrate: C=C(CCCCC#N)[C@H]1CC[C@]2(C)[C@@H]([C@H](C)CCCC(C)C)CC[C@H]2[C@@H]1CC(=O)O; remark: listed apart in the source

Sequence of Receptor-type tyrosine-protein phosphatase C, CD45 (Homo sapiens) (P08575 whole entry, looked up): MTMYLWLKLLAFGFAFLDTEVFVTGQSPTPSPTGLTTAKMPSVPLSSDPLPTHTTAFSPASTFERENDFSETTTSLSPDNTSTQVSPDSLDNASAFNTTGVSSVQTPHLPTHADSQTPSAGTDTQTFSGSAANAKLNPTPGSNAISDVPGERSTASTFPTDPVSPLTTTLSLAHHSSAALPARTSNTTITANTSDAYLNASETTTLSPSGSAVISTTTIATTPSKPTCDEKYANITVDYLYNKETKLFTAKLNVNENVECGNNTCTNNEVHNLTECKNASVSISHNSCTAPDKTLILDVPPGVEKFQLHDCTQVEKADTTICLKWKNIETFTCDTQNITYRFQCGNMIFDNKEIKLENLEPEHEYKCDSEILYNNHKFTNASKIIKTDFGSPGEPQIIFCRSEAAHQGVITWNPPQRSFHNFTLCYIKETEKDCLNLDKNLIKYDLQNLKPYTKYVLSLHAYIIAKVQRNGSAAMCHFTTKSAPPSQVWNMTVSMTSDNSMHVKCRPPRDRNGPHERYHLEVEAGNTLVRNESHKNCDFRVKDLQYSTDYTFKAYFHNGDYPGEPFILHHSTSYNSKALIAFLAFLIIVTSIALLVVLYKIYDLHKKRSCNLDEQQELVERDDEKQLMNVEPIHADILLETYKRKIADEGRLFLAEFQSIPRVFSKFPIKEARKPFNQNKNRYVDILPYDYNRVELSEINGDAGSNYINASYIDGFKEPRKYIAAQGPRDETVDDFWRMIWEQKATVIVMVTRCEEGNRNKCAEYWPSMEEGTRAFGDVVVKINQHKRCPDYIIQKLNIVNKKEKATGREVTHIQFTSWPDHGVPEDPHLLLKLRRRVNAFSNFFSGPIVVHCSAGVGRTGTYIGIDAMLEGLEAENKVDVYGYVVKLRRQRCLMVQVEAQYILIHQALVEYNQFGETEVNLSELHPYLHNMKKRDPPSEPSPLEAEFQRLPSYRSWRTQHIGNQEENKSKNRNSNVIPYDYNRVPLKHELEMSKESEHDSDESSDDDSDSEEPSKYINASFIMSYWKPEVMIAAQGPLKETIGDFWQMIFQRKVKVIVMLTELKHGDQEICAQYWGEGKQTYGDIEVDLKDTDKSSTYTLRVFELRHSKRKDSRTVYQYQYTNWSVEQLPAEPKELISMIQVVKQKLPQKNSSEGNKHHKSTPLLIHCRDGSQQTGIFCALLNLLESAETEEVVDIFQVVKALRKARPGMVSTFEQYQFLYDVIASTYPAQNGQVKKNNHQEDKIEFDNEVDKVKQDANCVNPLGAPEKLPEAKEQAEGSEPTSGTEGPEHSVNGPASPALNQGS

Row | Molecule | GI50 (786-0) | GI50 (A549) | GI50 (U-251) | GI50 (PC-3) | GI50 (SK-MEL-5) | GI50 (COLO 205) | GI50 (NCI/ADR-RES) | GI50 (BT-549 (Homo sapiens)) | GI50 (SN12C) | GI50 (SF-539) | GI50 (HT-29) | GI50 (T47D) | GI50 (HCC 2998) | GI50 (UO-31) | GI50 (NCI-H23) | further results
1 | C=C(CCCCC#N)[C@H]1CC[C@]2(C)[C@@H]([C@H](C)CCCC(C)C)CC[C@H]2[C@@H]1CC(=O)O | 11.5 µM | 5.21 µM | 6.49 µM | 7.36 µM | 5.98 µM | 5.1 µM | 5.66 µM | 5.62 µM | 6.9 µM | 4.5 µM | 7.77 µM | 8.39 µM | 6.33 µM | 9.41 µM | 5.12 µM | IC50 [1]: 8.3 µM; GI50 (LOX IMVI): 4.92 µM; GI50 (OVCAR-3 [2]): 6.64 µM; IC50 [3]: 2.2 µM; GI50 (OVCAR-8 [4]): 4.78 µM; IC50 [5]: 12.2 µM
2 | CC(C)CCC[C@@H](C)[C@H]1CC[C@H]2[C@@H]3CC(=O)O[C@](C)(CCCCC(=O)O)[C@H]3CC[C@]12C | 8.44 µM | 8.3 µM | 6.28 µM | 7.21 µM | 9.69 µM | 6.13 µM | 5.55 µM | 4.19 µM | 8.3 µM | 14.6 µM | 7.76 µM | 7.3 µM | 4.43 µM | 11 µM | 4.92 µM | GI50 (OVCAR-3 [6]): 5.78 µM; GI50 (OVCAR-8 [7]): 5.13 µM; IC50 [8]: 5.1 µM; GI50 (SF-268): > 25 µM; IC50 [9]: 11.6 µM; GI50 (NCI-H522): > 25 µM; IC50 [10]: > 100 µM
3 | M-phase inducer phosphatase 1 (Homo sapiens), P30304 (protein) MELGPEPPHRRRLLFACSPPPASQPVVKALFGASAAGGLSPVTNLTVTMDQLQGLGSDYEQPLEVKNNSNLQRMGSSESTDSGFCLDSPGPLDSKENLENPMRRIHSLPQKLLGCSPALKRSHSDSLDHDIFQLIDPDENKENEAFEFKKPVRPVSRGCLHSHGLQEGKDLFTQRQNSAPARMLSSNERDSSEPGNFIPLFTPQSPVTATLSDEDDGFVDLLDGENLKNEEETPSCMASLWTAPLVMRTTNLDNRCKLFDSPSLCSSSTRSVLKRPERSQEESPPGSTKRRKSMSGASPKESTNPEKAHETLHQSLSLASSPKGTIENILDNDPRDLIGDFSKGYLFHTVAGKHQDLKYISPEIMASVLNGKFANLIKEFVIIDCRYPYEYEGGHIKGAVNLHMEEEVEDFLLKKPIVPTDGKRVIVVFHCEFSSERGPRMCRYVRERDRLGNEYPKLHYPELYVLKGGYKEFFMKCQSYCEPPSYRPMHHEDFKEDLKKFRTKSRTWAGEKSKREMYSRLKKL | – | – | – | – | – | – | – | – | – | – | – | – | – | – | – | Vmax [11]: 3070; Km [12]: 23.1 µM; Km [13]: 32.3 µM; Vmax [14]: 632; Vmax [15]: 4260; Km [16]: 37.4 µM; Vmax [17]: 4610; Km [18]: 33.6 µM
